Data taken from ChEMBL document CHEMBL1240445, “Synthesis, antioxidant and DNA cleavage activities of novel indole derivatives” (Eur J Med Chem, 2010).
Active and inactive are the calls of the source. No cut-off for these calls is given here.

How the values were obtained:
Nucleic Acid = assay: cleavage of Escherichia coli DNA by agarose gel electrophoresis; format: nucleic-acid assay
Method in brief: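 Genomic DNA from E. coli grown 24 h at 37 °C in nutrient broth, isolated by SDS lysis, phenol and chloroform:isoamyl alcohol extraction, ethanol precipitation. Samples (1 mg/ml stock in DMF) added to DNA, incubated 2 h at 37 °C, mixed 1:1 with bromophenol blue, run on agarose gel in TAE beside DNA marker, 50 V for 30 min.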

[1] = Antioxidant activity assessed as equivalence of ascorbic acid; format: functional
Method in brief: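 Phosphomolybdenum total antioxidant capacity: 10, 50 and 500 µg sample mixed with 1.9 mL reagent (0.6 M sulfuric acid, 28 mM sodium phosphate, 4 mM ammonium molybdate), heated 95 °C for 90 min, cooled; absorbance at 695 nm against blank. Expressed as ascorbic acid equivalents from an ascorbic acid standard graph.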

[2] = Antioxidant activity assessed as ferric reduction; format: functional
Method in brief: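 Reducing power: sample with 200 mmol/L sodium phosphate buffer (pH 6.6) and 2.5 mL 1% potassium ferricyanide, held 50 °C for 20 min, then 2.5 mL 10% (w/v) trichloroacetic acid added.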

[3] = system: Radical scavenging activity; assay: Antioxidant activity assessed as DPPH radical scavenging activity; format: functional
Method in brief: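 DPPH method: 10, 50 and 100 µg sample or BHA brought to 100 µl with MeOH, plus 5 mL 0.1 mM methanolic DPPH, shaken, left 20 min at 27 °C; absorbance at 517 nm versus control lacking sample. % scavenging = [(control OD − sample OD)/control OD] × 100.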

Structure (SMILES) | Activity (Nucleic Acid) | Activity [1] | Activity [2] | Activity [3]
Cc1ccc2[nH]c(-c3ccccc3)c(/C=C/C(=C3C(=O)NC(=O)NC3=O)c3ccccc3)c2c1 | Active |  |  | 
O=C1NC(=O)C(=C(/C=C/c2c(-c3ccccc3)[nH]c3ccc(Cl)cc23)c2ccc(Cl)cc2)C(=O)N1 | Active |  |  | Active
Cc1ccc2[nH]c(-c3ccccc3)c(/C=C/C(=C3C(=O)NC(=O)NC3=O)c3ccc(Cl)cc3)c2c1 | Active |  |  | 
Cc1ccc(C(/C=C/c2c(-c3ccccc3)[nH]c3ccc(Cl)cc23)=C2C(=O)NC(=O)NC2=O)cc1 | Active |  |  | Active
Cc1ccc(C(/C=C/c2c(-c3ccccc3)[nH]c3ccc(C)cc23)=C2C(=O)NC(=O)NC2=O)cc1 | Active |  |  | 

Continued, in another order:

Activity (Nucleic Acid) | Structure (SMILES) | Activity [1] | Activity [2] | Activity [3]
Active | O=C1NC(=O)C(=C(/C=C/c2c[nH]c3ccccc23)c2ccccc2)C(=O)N1 | Active | Active | 
Active | Cc1ccc(C(/C=C/c2c[nH]c3ccccc23)=C2C(=O)NC(=O)NC2=O)cc1 | Active | Active | 
Active | O=C1NC(=O)C(=C(/C=C/c2c[nH]c3ccccc23)c2ccc(Cl)cc2)C(=O)N1 | Active | Active | 
Active | O=C1NC(=O)C(=C(/C=C/c2c(-c3ccccc3)[nH]c3ccc(Cl)cc23)c2ccccc2)C(=O)N1 |  |  | Active
